Source: ChEMBL document CHEMBL1132425, “Synthesis and antiviral activity of ethidium-arginine conjugates directed against the TAR RNA of HIV-1” (J Med Chem, 1999)

Columns and labels:
MT4 [1] = assay: (§1) Cytotoxicity towards uninfected MT-4 cell lines; format: functional, Homo sapiens
How it was run: (§2)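 Uninfected MT4 cells with graded compound levels; viability by MTT reduction to formazan. Triplicate per concentration, experiment run twice.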

PBMC [2] = assay: Cytotoxicity towards uninfected PBMC cell lines; format: functional; details: Homo sapiens
How it was run: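 Uninfected PBMC incubated 7 days with compound; viability by colorimetric MTT assay. Triplicate per concentration, experiment repeated twice.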

PBMC [3] = assay: (§3) Anti-HIV-1 activity against PBMC cell lines; format: functional, cell-based; details: Homo sapiens
How it was run: (§4)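 Infected PBMC grown 7 days with graded compound concentrations after virus incubation; HIV-1 production measured as reverse transcriptase activity in culture supernatant. Triplicate per concentration, whole experiment done twice.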

CEM-SS [4] = assay: Cytotoxicity towards uninfected CEM-SS cell lines; format: functional; details: Homo sapiens
How it was run: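 Uninfected CEM-SS cells exposed 5 days to varied compound concentrations; viability by MTT colorimetric test. CC50 is the concentration halving OD540, from median-effect dose analysis. Triplicate per concentration, experiment repeated twice.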

MT4 [5] = assay: (§5) Anti-HIV-1 activity against MT-4 cell lines; format: functional, cell-based; details: Homo sapiens
How it was run: (§6)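 MT4 cells (RPMI + 10% heat-treated FCS) infected with HIV-1; protection from virus-induced cytopathicity read by MTT reduction to formazan by mitochondrial dehydrogenases. Triplicate per concentration, experiment repeated twice. Where inhibition stayed under 50%, the measured percentage is reported in parentheses.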

MT4 [6] = assay: as §5; format: functional; details: Homo sapiens; how it was run: as §6
CEM-SS [7] = assay: Anti-HIV-1 activity against CEM-SS cell lines; format: functional, cell-based; details: Homo sapiens
How it was run: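 HIV-1 LAI (grown in CEM-SS) infecting CEM-SS cells kept in RPMI + 10% heat-treated FCS; 30-min adsorption, unbound virus washed off, then 5 days culture with graded compound concentrations. Virus output read as reverse transcriptase activity in supernatant. Triplicate per concentration, experiment run twice; IC50 from median-effect plot of dose-effect data.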

MT4 [8] = assay: as §1; format: functional; details: Homo sapiens; how it was run: as §2
PBMC [9] = assay: as §3; format: functional, Homo sapiens; how it was run: as §4

SMILES	Inhibition (MT4 [1]) [%]	CC50 (PBMC [2]) [µM]	IC50 (PBMC [3]) [µM]	CC50 (CEM-SS [4]) [µM]	IC50 (MT4 [5]) [µM]	CC50 (MT4 [6]) [µM]	IC50 (CEM-SS [7]) [µM]	CC50 (MT4 [8]) [µM]	Inhibition (PBMC [9]) [%]
COC(=O)C(CCCN=C(N)N)NC(=O)CCNC(=O)CCCCCNC(=O)c1cccc(-c2c3cc(N)ccc3c3ccc(N)cc3[n+]2C)c1.[Cl-] (centres undefined)	45	> 100	8.7	> 100	> 100	> 100	4.6	–	–
COC(=O)C(CCCN=C(N)N)NC(=O)CCNC(=O)c1cccc(-c2c3cc(N)ccc3c3ccc(N)cc3[n+]2C)c1 (centres undefined)	–	47	78	85	> 100	–	83	21	–
C[n+]1c(-c2cccc(C(=O)NCCCCCC(=O)NCCC(=O)NC(CCCN=C(N)N)C(=O)O)c2)c2cc(N)ccc2c2ccc(N)cc21 (centres undefined)	–	> 100	2.5	> 100	11	–	2.4	> 100	–
C[n+]1c(-c2cccc(C(=O)NCCCCCC(=O)NC(CCCN=C(N)N)C(=O)O)c2)c2cc(N)ccc2c2ccc(N)cc21.[Cl-] (centres undefined)	–	> 100	> 100	> 100	> 100	–	> 100	59	40
C[n+]1c(-c2cccc(C(=O)O)c2)c2cc(N)ccc2c2ccc(N)cc21	–	44	20	> 100	> 100	–	95	42	–
COC(=O)C(CCCN=C(N)N)NC(=O)CCCCCNC(=O)c1cccc(-c2c3cc(N)ccc3c3ccc(N)cc3[n+]2C)c1 (centres undefined)	–	> 100	89	> 100	> 100	–	> 100	60	–
C[n+]1c(-c2cccc(C(=O)NCCC(=O)NC(CCCN=C(N)N)C(=O)O)c2)c2cc(N)ccc2c2ccc(N)cc21 (centres undefined)	–	> 100	73	> 100	> 100	–	> 100	47	–
